Measured values published in ChEMBL document CHEMBL3351692, “Discovery and optimization of 1,3,5-trisubstituted pyrazolines as potent and highly selective allosteric inhibitors of protein kinase C-ζ” (J Med Chem, 2014).

Legend:
RAW264.7 = test: Cytotoxicity against mouse RAW264.7 cells assessed as living cells at 7.5 uM by MTT assay; format: cell-based; settings: raw264.7, 7.5 µM
How it was run: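 RAW 264.7 macrophages: MTT viability assay run in parallel with each nitrite (Griess) experiment, same cell line and same compound treatment conditions.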

[1] = molecular target: T1, Protein kinase C zeta type (Homo sapiens, UniProt Q05513); test: Inhibition of human PKCzeta assessed as phosphorylation reaction after 4 mins incubation by cell-free assay
T1 sequence (Q05513 whole entry): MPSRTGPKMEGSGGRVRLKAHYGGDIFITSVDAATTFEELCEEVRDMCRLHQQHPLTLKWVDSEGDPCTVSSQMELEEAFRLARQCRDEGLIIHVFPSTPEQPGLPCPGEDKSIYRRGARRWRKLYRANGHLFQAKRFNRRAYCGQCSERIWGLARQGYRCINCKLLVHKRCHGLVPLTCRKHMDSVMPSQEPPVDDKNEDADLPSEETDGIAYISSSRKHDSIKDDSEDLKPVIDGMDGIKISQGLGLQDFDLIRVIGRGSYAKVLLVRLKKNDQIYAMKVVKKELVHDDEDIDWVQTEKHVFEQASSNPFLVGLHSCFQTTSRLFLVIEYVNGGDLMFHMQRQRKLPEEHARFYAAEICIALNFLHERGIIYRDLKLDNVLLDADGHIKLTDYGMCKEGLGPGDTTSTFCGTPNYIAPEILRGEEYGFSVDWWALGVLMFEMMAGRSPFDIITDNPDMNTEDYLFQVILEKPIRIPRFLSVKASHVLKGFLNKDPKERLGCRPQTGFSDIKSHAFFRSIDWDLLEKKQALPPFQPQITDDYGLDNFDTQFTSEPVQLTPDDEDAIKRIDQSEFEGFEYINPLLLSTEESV

[2] = molecular target: T2, Protein kinase C iota type (Homo sapiens) (UniProt P41743); test: Inhibition of PKCiota (unknown origin) at 20 uM
T2 sequence (whole entry): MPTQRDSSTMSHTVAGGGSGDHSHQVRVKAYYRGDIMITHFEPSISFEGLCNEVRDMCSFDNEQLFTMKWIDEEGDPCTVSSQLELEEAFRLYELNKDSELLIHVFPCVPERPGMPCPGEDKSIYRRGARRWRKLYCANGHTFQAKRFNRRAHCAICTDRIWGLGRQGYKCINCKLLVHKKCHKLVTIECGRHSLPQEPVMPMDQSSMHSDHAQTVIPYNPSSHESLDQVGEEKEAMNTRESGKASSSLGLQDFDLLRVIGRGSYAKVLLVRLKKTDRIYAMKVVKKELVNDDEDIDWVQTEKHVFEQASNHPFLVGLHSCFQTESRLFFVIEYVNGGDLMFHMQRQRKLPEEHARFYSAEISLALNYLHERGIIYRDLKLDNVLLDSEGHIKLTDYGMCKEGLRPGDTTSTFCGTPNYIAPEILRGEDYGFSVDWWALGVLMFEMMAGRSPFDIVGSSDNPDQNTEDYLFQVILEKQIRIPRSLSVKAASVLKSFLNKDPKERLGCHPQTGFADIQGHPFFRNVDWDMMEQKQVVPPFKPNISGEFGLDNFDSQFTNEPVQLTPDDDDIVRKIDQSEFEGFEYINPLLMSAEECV
How it was run: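 Cell-free radiometric kinase assay with purified recombinant PKCι under conditions similar to the PKCζ assay. Reaction mixtures preincubated 4 min at 37 °C, then phosphorylation started with γ32P-ATP/Mg2+. Mean of at least two experiments.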

[3] = molecular target: T1, Protein kinase C zeta type; test: Inhibition of PKCzeta in human U937 cells assessed as inhibition of TNFalpha-induced NF-kappaB activation by reporter gene assay; format: cell-based, U-937
[4] = molecular target: T3, Nitric oxide synthase, inducible (Mus musculus) (UniProt P29477); test: Inhibition of iNOS induction in mouse RAW264.7 cells assessed as NO production at 7.5 uM; format: cell-based
T3 sequence (whole entry): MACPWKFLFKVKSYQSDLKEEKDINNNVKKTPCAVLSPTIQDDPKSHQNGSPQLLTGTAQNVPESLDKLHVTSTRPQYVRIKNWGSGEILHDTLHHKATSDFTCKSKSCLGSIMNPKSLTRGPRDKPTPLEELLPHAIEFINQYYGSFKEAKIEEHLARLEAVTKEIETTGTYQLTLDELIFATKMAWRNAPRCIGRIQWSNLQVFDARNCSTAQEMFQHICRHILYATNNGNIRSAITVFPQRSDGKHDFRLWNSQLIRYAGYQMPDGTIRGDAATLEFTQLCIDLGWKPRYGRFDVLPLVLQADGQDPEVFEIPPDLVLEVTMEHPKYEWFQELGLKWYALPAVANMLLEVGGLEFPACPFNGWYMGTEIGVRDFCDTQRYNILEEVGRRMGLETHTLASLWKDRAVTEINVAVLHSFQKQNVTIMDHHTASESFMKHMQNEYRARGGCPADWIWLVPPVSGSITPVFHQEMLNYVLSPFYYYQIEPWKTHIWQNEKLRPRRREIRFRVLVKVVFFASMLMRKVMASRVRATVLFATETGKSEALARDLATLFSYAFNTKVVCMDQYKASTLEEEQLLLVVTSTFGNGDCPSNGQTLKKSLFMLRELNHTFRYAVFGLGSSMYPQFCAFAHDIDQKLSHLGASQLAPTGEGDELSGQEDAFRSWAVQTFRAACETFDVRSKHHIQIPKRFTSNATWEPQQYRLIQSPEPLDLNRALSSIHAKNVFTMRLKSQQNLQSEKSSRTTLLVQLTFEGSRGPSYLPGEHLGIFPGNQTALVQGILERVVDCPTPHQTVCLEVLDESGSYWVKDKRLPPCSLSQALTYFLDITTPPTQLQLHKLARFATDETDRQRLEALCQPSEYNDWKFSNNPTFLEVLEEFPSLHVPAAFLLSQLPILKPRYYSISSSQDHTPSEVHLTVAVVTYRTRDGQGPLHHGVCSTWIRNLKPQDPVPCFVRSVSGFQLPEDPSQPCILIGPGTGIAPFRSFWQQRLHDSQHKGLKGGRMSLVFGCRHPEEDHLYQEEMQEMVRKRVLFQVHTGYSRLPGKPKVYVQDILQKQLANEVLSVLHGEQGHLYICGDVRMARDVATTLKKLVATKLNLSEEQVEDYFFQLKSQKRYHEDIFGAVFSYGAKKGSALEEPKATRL
How it was run: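 RAW 264.7 cells seeded at 8 × 10⁴ per well in DMEM/10% FBS and grown 2 days. Then exposed to LPS with compound or DMSO for 20 h. Supernatant nitrite measured by Griess reaction (sulfanilamide/NED) at 550 nm minus 620 nm background, quantified against a sodium nitrite standard curve. At least four experiments in triplicate.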

Structure (SMILES) | Activity (RAW264.7) | IC50 [1] | inhibition [2] | IC50 [3] | inhibition [4]
CC(C)(C)C1=NN(c2ccc(O)cc2)C(c2ccc(O)cc2)C1 (stereo not given) | Non-toxic | – | – | – | –
Oc1ccc(C2CC(c3ccccc3O)=NN2c2cccc(Cl)c2)cc1F (stereo not given) | Non-toxic | 2.9 µM | 25.2% | – | –
Oc1ccc(C2CC(c3ccccc3)=NN2c2ccc(Cl)cc2)cc1 (stereo not given) | Non-toxic | 3.5 µM | 31.6% | – | –
CC(C)(C)C1=NN(c2ccc(F)cc2F)C(c2ccc(O)cc2)C1 (stereo not given) | Non-toxic | – | – | – | –
CC(C)(C)C1=NN(c2cccc(C(F)(F)F)c2)C(c2ccc(O)cc2)C1 (stereo not given) | Non-toxic | 2.7 µM | 17% | 2.7 µM | –
CC1C(c2ccccc2O)=NN(c2cccc(Cl)c2)C1c1ccc(O)c(F)c1 (stereo not given) | Non-toxic | – | 23.1% | – | –
Oc1ccc(C2=NN(c3cccc(Cl)c3)C(c3ccc(O)c(F)c3)C2)c(O)c1 (stereo not given) | Non-toxic | < 0.1 µM | – | 1.1 µM | –
CC(C)c1ccc(N2N=C(C(C)(C)C)CC2c2ccc(O)cc2)cc1 (stereo not given) | Non-toxic | – | – | – | –
CC(C)(C)C1=NN(c2cccc(Cl)c2)C(c2ccc(O)cc2)C1 (stereo not given) | Non-toxic | 5.2 µM | 43.5% | – | –
Cc1ccc(N2N=C(C(C)(C)C)CC2c2ccc(O)cc2)c(C)c1 (stereo not given) | Non-toxic | – | – | – | –
CC(C)(C)C1=NN(c2ccc(F)c(F)c2F)C(c2ccc(O)cc2)C1 (stereo not given) | Non-toxic | 0.7 µM | 7.8% | 3.1 µM | –
COc1ccccc1C1=NN(c2ccc(Cl)cc2)C(c2ccc(O)cc2)C1 (stereo not given) | Non-toxic | – | – | – | –
Oc1ccc(C2CC(c3ccccn3)=NN2c2cccc(Cl)c2)cc1 (stereo not given) | Non-toxic | 6.2 µM | 24.1% | – | –
CC(C)(C)C1=NN(c2ccc(Cl)cc2)C(c2ccc(C#N)cc2)C1 (stereo not given) | Non-toxic | – | – | – | –
Oc1ccc(C2CC(c3ccccc3Cl)=NN2c2ccc(Cl)cc2)cc1 (stereo not given) | Non-toxic | – | – | – | –
CC(C)(C)C1=NN(c2ccc(Cl)cc2)C(c2cccc(O)c2)C1 (stereo not given) | Non-toxic | 5.3 µM | 17.4% | 2 µM | –
Oc1ccc(C2CC(c3ccc[nH]3)=NN2c2cccc(Cl)c2)cc1 (stereo not given) | Non-toxic | – | 20.3% | – | –
CC(C)(C)C1=NN(c2c(Cl)cccc2Cl)C(c2ccc(O)cc2)C1 (stereo not given) | Non-toxic | – | – | – | –
CC(C)(C)C1=NN(c2ccc(C(F)(F)F)cc2)C(c2ccc(O)cc2)C1 (stereo not given) | Non-toxic | 8.8 µM | – | – | –
Nc1ccc(C2=NN(c3ccc(Cl)cc3)C(c3ccc(O)cc3)C2)cc1 (stereo not given) | Non-toxic | 5.4 µM | 38.7% | – | –
Oc1ccccc1C1=NN(c2cccc(Cl)c2)C(c2ccc(O)c(F)c2F)C1 (stereo not given) | Non-toxic | 6.6 µM | 39.2% | 1.4 µM | –

Structure (SMILES) | Activity (RAW264.7) | IC50 [1] | inhibition [2] | IC50 [3] | inhibition [4]
COc1cc(/C=C/C(=O)CC(=O)/C=C/c2ccc(O)c(OC)c2)ccc1O [CURCUMIN] | Non-toxic | – | – | – | 97%
Oc1ccc(C2CC(c3cccs3)=NN2c2ccc(C(F)(F)F)cc2)cc1 (stereo not given) | Non-toxic | 0.4 µM | 45.9% | 2.9 µM | 69%
CC(C)(C)C1=NN(c2ccccc2)C(c2ccc(O)cc2)C1 (stereo not given) | Non-toxic | – | – | – | 32%
CC(C)(C)C1=NN(c2ccc(F)cc2)C(c2ccc(O)cc2)C1 (stereo not given) | Non-toxic | 9.4 µM | – | – | –
CCOc1ccccc1C1=NN(c2ccc(Cl)cc2)C(c2ccc(O)cc2)C1 (stereo not given) | Non-toxic | – | – | – | –
Oc1ccc(C2CC(c3ccccc3)=NN2c2cccc(Cl)c2)cc1 (stereo not given) | Non-toxic | 2.1 µM | 45.5% | – | –
CC(C)(C)C1=NN(c2ccc(Br)cc2)C(c2ccc(O)cc2)C1 (stereo not given) | Non-toxic | 11.4 µM | – | – | –
CC(C)(C)C1=NN(c2ccc(Cl)cc2Cl)C(c2ccc(O)cc2)C1 (stereo not given) | Non-toxic | – | – | – | –
Oc1ccc(C2CC(c3ccccc3O)=NN2c2ccc(Cl)cc2)cc1O (stereo not given) | Non-toxic | < 0.1 µM | 44.1% | – | –
CC(C)(C)C1=NN(c2ccccc2F)C(c2ccc(O)cc2)C1 (stereo not given) | Non-toxic | – | – | – | –
CC(C)(C)C1=NN(c2ccc(Cl)cc2)C(c2ccc(O)c(F)c2)C1 (stereo not given) | Non-toxic | 3.8 µM | 29.7% | 3.7 µM | –
CC(C)(C)C1=NN(c2cccc(F)c2)C(c2ccc(O)cc2)C1 (stereo not given) | Non-toxic | 2.2 µM | 19.3% | – | –
Cc1ccc(N2N=C(C(C)(C)C)CC2c2ccc(O)cc2)cc1 (stereo not given) | Non-toxic | – | – | – | –
Oc1ccc(C2CC(c3cccs3)=NN2c2ccc(Cl)cc2)cc1 (stereo not given) | Non-toxic | – | – | – | –
CC(C)(C)C1=NN(c2ccc(F)c(F)c2)C(c2ccc(O)cc2)C1 (stereo not given) | Non-toxic | – | 23.7% | – | –
CC(C)(C)C1=NN(c2ccc(F)c(Cl)c2)C(c2ccc(O)cc2)C1 (stereo not given) | Non-toxic | 0.9 µM | 31.6% | 1.9 µM | –
Oc1ccccc1C1=NN(c2cccc(Cl)c2)C(c2cc(F)c(O)c(F)c2)C1 (stereo not given) | Non-toxic | 11.1 µM | 45.2% | 2.5 µM | –
CC(C)(C)C1=NN(c2ccccc2Cl)C(c2ccc(O)cc2)C1 (stereo not given) | Non-toxic | – | – | – | 26%
Cc1cccc(N2N=C(C(C)(C)C)CC2c2ccc(O)cc2)c1 (stereo not given) | Non-toxic | – | 13.9% | – | –
CC(C)(C)C1=NN(c2ccc(O)cc2)C(c2ccc(Cl)cc2)C1 (stereo not given) | Non-toxic | – | – | – | –
CC(C)(C)C1=NN(c2ccc(C(=O)O)cc2)C(c2ccc(O)cc2)C1 (stereo not given) | Non-toxic | – | – | – | –
